What was measured:
[1] = Biodistribution in baboon heart at 170 mg, iv after 90 mins; format: ADME, organism-based; conditions: papio hamadryas, read-out: Drug uptake
Summary of the method: (§1)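 Micro-dose [11C]-labelled drug given i.v. via a radial arm vein to baboons anaesthetised with ketamine (10 mg/kg i.m.), then maintained on oxygen, nitrous oxide and isoflurane (1–4%). Torso PET regions of interest were drawn by hand to give time-activity curves in %ID/cc. µg/ml values were estimated assuming a 10 mg/kg dose, a 17 kg baboon and signal coming from intact drug.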

[2] = Biodistribution in baboon kidney cortex at 170 mg, iv after 90 mins; format: ADME, organism-based; conditions: papio hamadryas, read-out: Drug uptake; summary of the method: as §1
[3] = Biodistribution in baboon gallbladder at 170 mg, iv after 30 mins; format: ADME, organism-based, Gall bladder; conditions: papio hamadryas, read-out: Drug uptake; summary of the method: as §1
[4] = Biodistribution in baboon kidney cortex at 170 mg, iv after 15 mins; format: ADME, organism-based; conditions: papio hamadryas, read-out: Drug uptake; summary of the method: as §1
[5] = Biodistribution in baboon gallbladder at 170 mg, iv after 90 mins; format: ADME, organism-based, Gall bladder; conditions: papio hamadryas, read-out: Drug uptake; summary of the method: as §1
[6] = Biodistribution in baboon lung at 170 mg, iv after 15 mins; format: ADME, organism-based; conditions: papio hamadryas, read-out: Drug uptake; summary of the method: as §1
[7] = Biodistribution in human lung at 108.7 mg, iv after 3 hrs; format: ADME, organism-based; conditions: read-out: Drug uptake
[8] = Biodistribution in baboon kidney cortex at 170 mg, iv after 60 mins; format: ADME, organism-based; conditions: papio hamadryas, read-out: Drug uptake; summary of the method: as §1
[9] = Biodistribution in baboon plasma at 170 mg, iv after 30 mins; format: ADME, organism-based; conditions: papio hamadryas, read-out: Drug uptake
Summary of the method: (§2)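 Anaesthetised baboons received [11C]-labelled drug i.v. (radial arm vein) by PET protocol. Arterial blood was drawn from a popliteal catheter every 5 s for 2 min, then at 2–90 min. Plasma activity is given as %ID/cc. µg/ml values were estimated from the human daily dose per kg scaled to a 17 kg baboon, assuming signal comes from intact drug.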

[10] = Biodistribution in baboon kidney medulla at 170 mg, iv after 30 mins; format: ADME, organism-based; conditions: papio hamadryas, read-out: Drug uptake; summary of the method: as §1
[11] = Biodistribution in baboon plasma at 170 mg, iv after 15 mins; format: ADME, organism-based; conditions: papio hamadryas, read-out: Drug uptake; summary of the method: as §2
[12] = Biodistribution in baboon gallbladder at 170 mg, iv after 15 mins; format: ADME, organism-based, Gall bladder; conditions: papio hamadryas, read-out: Drug uptake; summary of the method: as §1
[13] = Biodistribution in baboon kidney medulla at 170 mg, iv after 15 mins; format: ADME, organism-based; conditions: papio hamadryas, read-out: Drug uptake; summary of the method: as §1
[14] = Biodistribution in baboon plasma at 170 mg, iv after 90 mins; format: ADME, organism-based; conditions: papio hamadryas, read-out: Drug uptake; summary of the method: as §2
[15] = Biodistribution in baboon lung at 170 mg, iv after 90 mins; format: ADME, organism-based; conditions: papio hamadryas, read-out: Drug uptake; summary of the method: as §1
[16] = Biodistribution in baboon whole brain at 170 mg, iv after 90 mins; format: ADME, organism-based; conditions: papio hamadryas, read-out: Drug uptake
Summary of the method: (§3)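 Brain PET ran 90 min after i.v. [11C]-labelled drug in anaesthetised baboons. Whole-brain regions of interest gave time-activity curves in %ID/cc. µg/ml values were estimated from baboon weight (17 kg) and the recommended human daily dose per kg, assuming signal comes from intact drug.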

[17] = Biodistribution in baboon Liver at 170 mg, iv after 60 mins; format: ADME, organism-based; conditions: papio hamadryas, read-out: Drug uptake; summary of the method: as §1
[18] = Biodistribution in baboon kidney medulla at 170 mg, iv after 90 mins; format: ADME, organism-based; conditions: papio hamadryas, read-out: Drug uptake; summary of the method: as §1
[19] = Biodistribution in baboon plasma at 170 mg, iv after 60 mins; format: ADME, organism-based; conditions: papio hamadryas, read-out: Drug uptake; summary of the method: as §2
[20] = Biodistribution in baboon whole brain at 170 mg, iv after 60 mins; format: ADME, organism-based; conditions: papio hamadryas, read-out: Drug uptake; summary of the method: as §3
[21] = Biodistribution in baboon Liver at 170 mg, iv after 90 mins; format: ADME, organism-based; conditions: papio hamadryas, read-out: Drug uptake; summary of the method: as §1
[22] = Biodistribution in baboon heart at 170 mg, iv after 30 mins; format: ADME, organism-based; conditions: papio hamadryas, read-out: Drug uptake; summary of the method: as §1
[23] = Biodistribution in baboon kidney medulla at 170 mg, iv after 60 mins; format: ADME, organism-based; conditions: papio hamadryas, read-out: Drug uptake; summary of the method: as §1
[24] = Biodistribution in baboon Liver at 170 mg, iv after 30 mins; format: ADME, organism-based; conditions: papio hamadryas, read-out: Drug uptake; summary of the method: as §1
[25] = Biodistribution in baboon Liver at 170 mg, iv after 15 mins; format: ADME, organism-based; conditions: papio hamadryas, read-out: Drug uptake; summary of the method: as §1
[26] = Biodistribution in baboon gallbladder at 170 mg, iv after 60 mins; format: ADME, organism-based, Gall bladder; conditions: papio hamadryas, read-out: Drug uptake; summary of the method: as §1
[27] = Biodistribution in baboon whole brain at 170 mg, iv after 30 mins; format: ADME, organism-based; conditions: papio hamadryas, read-out: Drug uptake; summary of the method: as §3
[28] = Biodistribution in baboon heart at 170 mg, iv after 15 mins; format: ADME, organism-based; conditions: papio hamadryas, read-out: Drug uptake; summary of the method: as §1
[29] = Biodistribution in baboon lung at 170 mg, iv after 60 mins; format: ADME, organism-based; conditions: papio hamadryas, read-out: Drug uptake; summary of the method: as §1
[30] = Biodistribution in baboon kidney cortex at 170 mg, iv after 30 mins; format: ADME, organism-based; conditions: papio hamadryas, read-out: Drug uptake; summary of the method: as §1
[31] = Biodistribution in baboon heart at 170 mg, iv after 60 mins; format: ADME, organism-based; conditions: papio hamadryas, read-out: Drug uptake; summary of the method: as §1
[32] = Biodistribution in baboon lung at 170 mg, iv after 30 mins; format: ADME, organism-based; conditions: papio hamadryas, read-out: Drug uptake; summary of the method: as §1

**Q.** For `CO[C@H]1/C=C/O[C@@]2(C)Oc3c(C)c(O)c4cc(c(/C=N/N5CCN([11CH3])CC5)c(O)c4c3C2=O)NC(=O)/C(C)=C\C=C\C(C)[C@H](O)[C@@H](C)[C@@H](O)[C@@H](C)[C@H](OC(C)=O)[C@@H]1C` (some centres not stated), which concentration at 1.5 h [1] is on record?
**A.** 6.8 µg/mL

**Q.** What about the concentration at 1.5 h [2] of the same molecule?
**A.** 8.19 µg/mL

**Q.** What about the concentration at 0.5 h [3] of the same molecule?
**A.** 586 µg/mL

**Q.** What about the concentration at 0.25 h [4] of the same molecule?
**A.** 15.8 µg/mL

**Q.** And the concentration at 1.5 h [5]?
**A.** 1010 µg/mL

**Q.** And the concentration at 0.25 h [6]?
**A.** 5.03 µg/mL

**Q.** What about the concentration at 3 h [7] of the same molecule?
**A.** 1790 ng/g

**Q.** What about the concentration at 1 h [8] of the same molecule?
**A.** 0.43 µg/mL

**Q.** What about the concentration at 0.5 h [9] of the same molecule?
**A.** 1.5 µg/mL

**Q.** What about the concentration at 0.5 h [10] of the same molecule?
**A.** 11.6 µg/mL

**Q.** And the concentration at 0.25 h [11]?
**A.** 2.81 µg/mL

**Q.** And the concentration at 0.25 h [12]?
**A.** 121 µg/mL

**Q.** And the concentration at 0.25 h [13]?
**A.** 36.4 µg/mL

**Q.** And the concentration at 1.5 h [14]?
**A.** 1.16 µg/mL

**Q.** And the concentration at 1.5 h [15]?
**A.** 6.78 µg/mL

**Q.** What about the concentration at 1.5 h [16] of the same molecule?
**A.** 1.21 µg/mL

**Q.** What about the concentration at 1 h [17] of the same molecule?
**A.** 288 µg/mL

**Q.** And the concentration at 1.5 h [18]?
**A.** 9.44 µg/mL

**Q.** What about the concentration at 1 h [19] of the same molecule?
**A.** 1.14 µg/mL

**Q.** What about the concentration at 1 h [20] of the same molecule?
**A.** 0.912 µg/mL

**Q.** What about the concentration at 1.5 h [21] of the same molecule?
**A.** 300 µg/mL

**Q.** What about the concentration at 0.5 h [22] of the same molecule?
**A.** 5.28 µg/mL

**Q.** What about the concentration at 1 h [23] of the same molecule?
**A.** 6.73 µg/mL

**Q.** What about the concentration at 0.5 h [24] of the same molecule?
**A.** 276 µg/mL

**Q.** What about the concentration at 0.25 h [25] of the same molecule?
**A.** 259 µg/mL

**Q.** What about the concentration at 1 h [26] of the same molecule?
**A.** 983 µg/mL

**Q.** What about the concentration at 0.5 h [27] of the same molecule?
**A.** 1.09 µg/mL

**Q.** And the concentration at 0.25 h [28]?
**A.** 7.28 µg/mL

**Q.** And the concentration at 1 h [29]?
**A.** 2.53 µg/mL

**Q.** And the concentration at 0.5 h [30]?
**A.** 6.34 µg/mL

**Q.** And the concentration at 1 h [31]?
**A.** 1.93 µg/mL

**Q.** And the concentration at 0.5 h [32]?
**A.** 2.83 µg/mL

— ChEMBL document CHEMBL1156308 (J Med Chem, 2010)
